Screening results (PubChem)
An excerpt weighted towards active compounds, which were near 4.5% of everything screened.
RGS4 pot = RGS4 potentiation or activation | hit rate 0.92% among 310,000 | AID 463111 | B-score at 10 µM | HEK293 M3R/inducible RGS4, carbachol calcium flux Fluo4; hits give low values;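 active means B-score of the integrated calcium signal more than 4 SD below the library mean, with starting fluorescence not abnormally high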;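 further: negative B-score means reduced calcium response which marks RGS4 activation or potentiation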
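test system = M3R-expressing HEK293 line, RGS4 induced by doxycycline | probe or stimulus = carbachol at ECmax as muscarinic agonist stimulus | timing = dye loading 30 min 37 °C, buffer rest 30 min RT | signal = calcium dye Fluo4 fluorescence | evaluation = B score from integrated fluorescence ratio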
RGS4 block = inhibitors of human RGS4; HEK293 M3R/RGS4 inducible, Fluo-4 calcium flux; hits give high values; triggered by carbachol at its EC20; hit rate 0.45% among 310,000; B-score at 10 µM; AID 463165; P49798;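 active means B-score, a plate-corrected calcium signal, over three deviations above library mean, with baseline fluorescence within five deviations of library mean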;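 further: RGS4 expression induced by doxycycline in cells with stable M3 receptor; B-score is computed from the integrated fluorescence ratio over baseline after carbachol; higher B-score means a larger calcium signal and so more RGS4 inhibition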
Target sequence (P49798 whole entry, looked up): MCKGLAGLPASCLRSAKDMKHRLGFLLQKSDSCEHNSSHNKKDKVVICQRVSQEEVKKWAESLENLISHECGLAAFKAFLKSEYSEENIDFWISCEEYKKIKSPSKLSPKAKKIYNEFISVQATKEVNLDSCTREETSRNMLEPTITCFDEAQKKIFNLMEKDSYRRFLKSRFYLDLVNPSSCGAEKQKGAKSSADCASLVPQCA
MrgX1 antag = antagonists of human MrgX1 receptor | MRGX1-HEK293 calcium flux, Fluo-4, BAM8-22 antagonism; hits give low values | AID 588676 | hit rate 1.3% among 310,000 | B-score at 10 µM | Q96LB2;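 active means calcium-response B-score plate-corrected more than 3 library SD below zero, starting fluorescence within 5 deviations, no agonist response on first addition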;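 further: peak minus trough fluorescence over baseline after final BAM8-22 challenge near maximal dose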
MrgX1 agonist = human MrgX1 receptor agonism, primary screen | MrgX1-HEK293 cells, Fluo-4 calcium fluorescence, agonist mode; hits give high values | B-score at 10 µM | hit rate 0.44% among 310,000 | AID 588627;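 active means calcium response B-score plate-corrected fluorescence ratio at least 3 library SD, with starting fluorescence B-score inside 5 SD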
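Material: MrgX1-expressing HEK293 cells / Dosing: compound as first of three additions / Incubation: overnight seeding, then 1 h dark dye loading / Signal: Fluo-4 NW calcium fluorescence / Evaluation: B-scored fluorescence response ratio / Benchmarks: positive and negative control wells on each plate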
PHOSPHO1 block = inhibitors of human PHOSPHO1 phosphatase. Q8TCT1. recombinant PHOSPHO1, absorbance phosphatase assay. inhibition, % at 13.3 µM. hit rate 1.1% among 290,000. AID 1565; in the data active means inhibition above about 60%
Target sequence (Q8TCT1 whole entry, looked up): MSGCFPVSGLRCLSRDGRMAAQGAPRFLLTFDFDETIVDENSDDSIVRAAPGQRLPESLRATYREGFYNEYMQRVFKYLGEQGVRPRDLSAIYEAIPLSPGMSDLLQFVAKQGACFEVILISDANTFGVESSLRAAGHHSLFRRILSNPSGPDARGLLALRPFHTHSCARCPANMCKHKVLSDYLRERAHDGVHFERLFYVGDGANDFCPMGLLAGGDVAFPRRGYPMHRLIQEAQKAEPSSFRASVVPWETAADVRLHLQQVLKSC
MrgX1 allo act = allosterically activates human MrgX1 receptor signaling; MrgX1-HEK293, Fluo-4 calcium flux, FDSS; hits give high values; B-score at 10 µM; hit rate 0.63% among 310,000; AID 588675;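 active means plate-corrected calcium response at least 3 library SD above typical, normal starting fluorescence, not activating the receptor alone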;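 further: compound read alongside a low EC10 to EC30 dose of BAM8-22 agonist; peak minus trough fluorescence over baseline measured at the second addition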
MrgX1 ant reconf = human MrgX1 receptor antagonism, re-confirmation screen. remaining BAM8-22 calcium response % of control (hits give low values), % at 10 µM. AID 602420. MrgX1-HEK293, BAM8-22 calcium flux, Fluo-4; hits give low values. shares compounds with MrgX1 antag. hit rate 19% among 2,300;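 active means remaining agonist calcium response no higher than 100% minus 3 SD of agonist-only control wells, with starting fluorescence near control levels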;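 further: agonist BAM8-22 given at a near maximal EC90 to ECmax level; peak minus minimum fluorescence divided by baseline after agonist addition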
HEK293 Ca flux = MrgX1 antagonist counter-screen hit in parental HEK293 cells; shares compounds with MrgX1 antag; Fluo-4 calcium fluorescence, FDSS; fluorescence ratio F(max-min)/F0 at 10 µM; hit rate 2% among 4,000; AID 624111;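 active means duplicate-averaged calcium fluorescence ratio at least three times the standard deviation of buffer wells, a nonspecific response in parental cells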
HEK293 Ca counter = counter-screen for MrgX1 allosteric activators: effect in parental HEK293 cells. shares compounds with MrgX1 antag. parental HEK293 calcium flux, Fluo-4 fluorescence ratio; hits give high values. fluorescence ratio F(max-min)/F0 at 10 µM. hit rate 0.4% among 4,000;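 active means calcium fluorescence ratio, averaged over duplicates, at least 3 SD of the buffer-well ratio, meaning a nonspecific response in receptor-free cells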;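 further: untransfected parental HEK293 lacking MrgX1 used as counterscreen for MrgX1 allosteric activators; fluorescence change taken during the second addition on a kinetic imager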
HEK293 Ca cntr2 = MrgX1 activator counter-screen hit in parental HEK293 cells; shares compounds with MrgX1 antag; Fluo-4 calcium fluorescence (FDSS); hits give high values; fluorescence ratio F(max-min)/F0 at 10 µM; hit rate 8.7% among 4,000;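 active means calcium fluorescence ratio at least three times the spread of buffer wells, meaning a non-specific response in parental cells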
Hits are given with their value; n = inactive; x = no result given.

SMILES	RGS4 pot	RGS4 block	MrgX1 antag	MrgX1 agonist	PHOSPHO1 block	MrgX1 allo act	MrgX1 ant reconf	HEK293 Ca flux	HEK293 Ca counter	HEK293 Ca cntr2
CC(C)c1ccc(NC(=O)COc2ccc(F)cc2C(=O)c2cnn(-c3ccccc3)c2)cc1	n	n	-5.32	n	n	n	n	n	n	n
Cc1onc(-c2ccccc2)c1CNC(=O)Nc1cccc(Cl)c1	n	n	-6.55	n	n	n	81.7%	n	n	n
CCCn1nc(NS(C)(=O)=O)c2cc3cccc(C)c3nc21	n	n	n	n	n	n	x	x	x	x
Cn1c(=O)oc2cc(S(=O)(=O)Nc3ccccc3)ccc21	n	n	n	n	n	n	x	x	x	x
CCN(CC)CCCN(C(=O)c1ccc(Br)cc1)c1nc(-c2ccc(OC)cc2)cs1	n	n	n	n	n	n	x	x	x	x
CCCn1cc(SCC(=O)NCc2ccco2)c2ccccc21	n	n	-9.03	n	n	n	n	n	n	n
CCOc1c2ccoc2nc2c(OC)c(OC)ccc12	n	n	-5.7	n	n	n	n	n	n	n
COC(=O)c1cc2c(ccn2-c2ccc(F)cc2)n1Cc1ccc(C#N)cc1	n	n	-4.69	n	n	n	n	n	n	n
Cc1cc(F)ccc1S(=O)(=O)N1CCCOC1CNC(=O)C(=O)NC1CCCCC1 (stereo not drawn)	n	n	n	n	n	n	x	x	x	x
COP(=O)(OC)C(NC(=O)Nc1ccccc1)c1ccccc1 (stereo not drawn)	n	n	n	n	n	n	x	x	x	x
CCC(Sc1nc2ncccc2[nH]1)C(=O)NCCc1ccccc1 (stereo not drawn)	n	n	-8.7	n	n	n	n	n	n	n
CCN1CCN(C(=O)C2COc3ccccc3O2)CC1 (stereo not drawn)	n	n	n	n	n	n	x	x	x	x
CCOC(=O)c1c(N/N=C/c2ccncc2)n[nH]c1C	n	n	n	n	n	n	x	x	x	x
Cc1ccc(NC(=O)C2CCN(S(=O)(=O)c3ccc4c(c3)NC(=O)C(C)S4)CC2)cc1Cl (stereo not drawn)	n	n	-4.6	n	n	n	85.5%	n	n	n
O=C(O)C1CCN(C(=O)c2ccccc2N2C(=O)[C@@H]3Cc4c([nH]c5ccccc45)C(c4cccc(Cl)c4)N3C2=O)CC1 (stereo partly drawn)	n	n	n	n	n	n	x	x	x	x
COc1cc(O)c2c(c1)OC(C)(C)CC2=O	n	n	-10.4	n	n	n	n	n	n	n
Fc1ccc(C2c3[nH]c4ccccc4c3CCN2CCCn2cccn2)cc1 (stereo not drawn)	n	n	n	n	n	n	x	x	x	x
COc1ccc2c(c1)[nH]c1c(N3CCSCC3)ncnc12	n	n	-11.8	n	n	n	49.7%	n	n	n
O=C(CSc1nc2ccccc2s1)NCC1CCCO1 (stereo not drawn)	n	n	-5.94	n	n	n	n	n	n	n
COc1ccc(-c2cc(C(=O)Nc3ccc(F)cc3F)no2)cc1	n	n	n	n	n	n	x	x	x	x
O=C(NNC(=O)c1cc(-c2cccnc2)nc2ccccc12)Nc1ccc(Cl)cc1	n	n	-13	n	n	6.9	n	n	n	n
O=C(O)Cn1cc(C(=O)c2ccco2)c2ccccc21	n	n	-7.9	n	n	n	n	n	n	n
Cc1nonc1C1CCCN1C(=O)c1cc(COc2ccc(F)cc2Cl)on1 (stereo not drawn)	n	n	-8.77	n	n	n	n	n	n	n
Oc1ccc(Nc2nc(NCC3CCCO3)c3ccccc3n2)cc1 (stereo not drawn)	n	n	x	x	n	x	x	x	x	x
Cc1cc2c(c(SCC(=O)N(C)c3ccccc3)n1)C(=O)OC2	n	n	n	n	n	n	x	x	x	x
SMILES	RGS4 pot	RGS4 block	MrgX1 antag	MrgX1 agonist	PHOSPHO1 block	MrgX1 allo act	MrgX1 ant reconf	HEK293 Ca flux	HEK293 Ca counter	HEK293 Ca cntr2
O=C1CC(=O)N(CCc2ccccc2)C(=O)N1CCc1ccccc1	n	n	-11.4	n	n	n	79.4%	n	n	n
O=C(CCSc1ccccc1)NC1CCCC1	n	n	-8.8	n	n	n	n	n	n	n
COc1cccc(CN(C)C(=S)Nc2cccc(C)c2)c1	n	n	-4.89	n	n	n	n	n	n	n
CCN(CC)CCOc1ccc2c(c1)C(=NO)c1cc(OCCN(CC)CC)ccc1-2	n	n	n	n	n	n	x	x	x	x
CCCCn1c(SCC(=O)Nc2ccc(OC)cc2)nc2ccc(N3CCOCC3)cc2c1=O	n	n	n	n	n	n	x	x	x	x
COc1ccc2cc(C(c3nnnn3C(C)(C)C)N3CCc4ccccc4C3)c(=O)[nH]c2c1 (stereo not drawn)	x	x	n	n	n	n	x	x	x	x
CC1(C)CC(=O)C(C(C2=C(O)CC(C)(C)CC2=O)c2ccc([N+](=O)[O-])cc2)C(=O)C1 (stereo not drawn)	n	n	n	n	n	n	x	x	x	x
COC(=O)c1cc(NC(=O)Nc2cccc(Cl)c2)ccc1Cl	n	n	-4.7	n	n	n	82%	n	n	n
Cn1c(=O)c2nc(NCc3ccccc3)cnc2n(C)c1=O	n	n	n	n	n	n	x	x	x	x
Cc1nn(-c2ccccc2)c(C)c1/C=C/C(=O)OCC(=O)Nc1ncc(C(F)(F)F)cc1Cl	n	n	n	n	n	n	x	x	x	x
CCOC(=O)CSc1nc2cc3c(cc2cc1C#N)OCO3	x	x	n	n	n	n	x	x	x	x
O=C(Nc1ccccc1NC(=O)c1ccccc1Cl)c1ccccc1Cl	n	n	n	n	n	n	x	x	x	x
O=C(CSc1nnc2ccc(-c3ccccn3)nn12)NCCc1ccccc1	n	n	-12.7	n	x	n	84.4%	n	n	n
CCCCCC1CCC(C(=O)NCCN2CCOCC2)CC1 (stereo not drawn)	n	n	n	n	n	n	x	x	x	x
Cc1ccccc1OCC(=O)Nc1nnc(COc2ccccc2)s1	n	n	-8.18	n	n	n	n	n	n	n
COc1ccc2oc(C(=O)OCC(=O)Nc3ccc(N4CCOCC4)cc3)c(C)c2c1	n	n	-8.49	n	x	n	n	n	n	n
CC(C)C(C(=O)Nc1nccs1)c1ccc(Cl)cc1 (stereo not drawn)	n	n	n	n	n	n	x	x	x	x
